Screens: PubChem, several laboratories
Rad51 HR inh = Rad51 (human) homologous recombination inhibition. hRad51 DNA strand exchange, fluorescence dequenching. inhibition, % at 10 µM. 200,000 compounds, 0.085% hits. AID 1385;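 active = inhibition above 40% at the single screening dose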;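 also: 0% = DMSO control wells and 100% = blanks with heterologous ssDNA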
Target sequence (Q06609 whole entry, looked up): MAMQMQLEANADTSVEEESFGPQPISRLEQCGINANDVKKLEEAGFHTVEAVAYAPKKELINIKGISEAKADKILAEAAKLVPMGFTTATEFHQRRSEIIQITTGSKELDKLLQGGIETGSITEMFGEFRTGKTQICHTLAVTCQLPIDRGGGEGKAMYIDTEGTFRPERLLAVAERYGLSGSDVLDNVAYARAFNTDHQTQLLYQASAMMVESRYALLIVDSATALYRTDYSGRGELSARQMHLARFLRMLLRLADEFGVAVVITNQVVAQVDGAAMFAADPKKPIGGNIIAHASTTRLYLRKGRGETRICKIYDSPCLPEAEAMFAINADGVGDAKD
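Test system: preformed human Rad51 ssDNA filaments. Compound dosing: single dose, 10 µM final compound. Incubation: filaments 15 min 37 °C, then compound 30 min. Technique: FRET fluorescence dequenching, excitation 485 nm, emission 520 nm. Read-out basis: percent inhibition from fluorescence, normalised to plate control and blank means. Benchmarks: plate controls and plate blanks.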
PMI act = activators of human phosphomannose isomerase | P34949 | 190,000 compounds, 0.005% hits | purified human PMI, coupled resazurin fluorescence, 20 min; hits give high values; 1 = vehicle control, 0 substrate-free wells | activation factor at 20 µM;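 active = activation factor of 2 or more at 20 µM, relative to plate controls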
WT yeast gro inh = growth inhibition of WT yeast, mitochondrial fusion screen; mitochondrial fusion phenotypic screen, WT strain; inhibition, % at 10 µM; 190,000 compounds, 2.1% hits; AID 1362; in the data active = inhibition above about 58%; tested in S. cerevisiae
PMI act hi M6P = PMI (human) activation, high substrate | P34949 | coupled PMI enzyme assay, resazurin fluorescence, 20 min; hits give high values; 1 = untreated enzyme, 0 = substrate-free blank | activation factor at 20 µM | 190,000 compounds, 0.34% hits | AID 1216;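 active = activation factor of 2 or more at 20 µM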
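Technique: Diaphorase-driven resazurin-to-resorufin fluorescence, excitation 544, emission 590 nm | Assay system: Human PMI in coupled enzyme assay | Times: Enzyme reaction with compound 20 min at room temperature | Medium: HEPES-buffered pH 7.4 with magnesium and detergent | Reagent: Mannose-6-phosphate 1.0 mM (near-saturating) plus 0.22 mM NADP+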
Lmaj promast = inhibitors of Leishmania major promastigote growth; Leishmania major promastigotes, resazurin fluorescence viability; inhibition, % at 10 µM; 200,000 compounds, 9% hits; AID 1063; in the data active = inhibition above about 50%;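 also: promastigotes grown with compound for 44 hours at 28 °C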
m-calpain inh = blocks pig calpain II enzyme activity. inhibition, % at 16 µM. purified calpain II, fluorogenic peptide substrate, 30 min. 220,000 compounds, 0.37% hits;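 active = inhibition above about 50%, limit read from the data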
An asterisk follows results filed as active; i = inactive; nt = no result shown; ! = not confirmed by another sample. The list is not random: actives were taken first. Their share in the collection is about 9.8%.

SMILES	Rad51 HR inh	PMI act	WT yeast gro inh	PMI act hi M6P	Lmaj promast	m-calpain inh
O=C(Nc1nc2ccsc2c(=O)s1)C1CCC1	21.9	nt	nt	nt	nt	-4.3
O=C1c2ccccc2-c2onc3ccc(NCc4ccco4)c1c23	i	0.8	65.8*	0.4	-2.4	-8.4
O=C(COC(=O)C1CC(O)CN1C(=O)Oc1ccccc1)c1ccc(Br)cc1 (stereo not drawn)	18.1	1	1.3	1	-8.0	-2.5
CC(C)N(C(=O)Cn1cc(SCC(N)=O)c2ccccc21)C(C)C	4.6	1	-16.6	1	14.7	5.0
COc1cccc(-n2cnc(=O)c3cccnc32)c1	5.9	1.1	-19.7	1	-6.4	-8.9
CCN1/C(=C/c2ccc3ccccc3[n+]2CC)C=Cc2ccccc21	10.8	0.8	83.2*	0.8	100.5*	33.2
CCc1cc2cc3c(cc2nc1SCC(=O)N1CCN(C(=O)c2ccco2)CC1)OCO3	nt	1.1	-31.3	1.1	83.6*	-38.5
CCOc1ccc(C(=O)NC(=S)NC2CCCC2)cc1[N+](=O)[O-]	-5.2	1	14.1	1	57.9*	8.5
CCN(CC)CCN(CC)Cc1ccccc1Br	11.4	1.1	2.0	1.1	95.7*	-17.8
Cc1ccc(NC(=O)CSCC(=O)N2c3ccccc3CCc3ccccc32)cc1	5.4	0.8	41.5	0.8	66.5*	-21.0
Cn1c(C(=O)OC(C(=O)NC2CCCC2)c2cccnc2)cc2sccc21 (stereo not drawn)	-5.8	1.1	15.0	1.1	97.5*	17.5
Cc1ccccc1-c1nc2cc(N)ccc2o1	-0.4	0.8	1.7	0.6	5.8	-189.4
CCCc1nc(SCC(=O)N2CCC(Cc3ccccc3)CC2)c2c(=O)n(C)c(=O)n(C)c2n1	8.3	0.8	81.2*	0.8	9.5	43.2
Cc1ccc(NC(=O)C(NC2CCCc3ccccc32)c2ccccc2)c([N+](=O)[O-])c1 (stereo not drawn)	0.0	0.8	-3.5	0.6	89.3*	24.8
CNC(=S)N1N=C(c2ccc(Br)cc2)CC1c1ccc(N(C)C)cc1 (stereo not drawn)	-13.0	0.9	16.1	0.9	51.4*	-70.4
Cc1ccc(C(C(=O)NC2CCCC2)N(Cc2ccco2)C(=O)CCC(=O)Nc2cc(C)on2)cc1 (stereo not drawn)	-2.4	1.1	-20.1	1	82.5*	-6.9
CCCCCCNc1nc(Cl)nc(NC(C)(C)CO)n1	-5.4	nt	nt	nt	nt	25.8
CCc1sc(NC(=O)C(C)C)nc1-c1ccccc1	-1.5	0.9	2.8	0.9	21.7	-0.3
Cc1ccc(S(=O)(=O)NC2=C(N3CCN(c4ccccc4F)CC3)C(=O)c3ccccc3C2=O)cc1	3.6	1.3	54.4	1.2	96.2*	-12.3
CCn1c(CNC(=O)Cc2ccc(OC)cc2)nnc1SCC(=O)c1ccccc1	-14.3	1.7	0.0	2.5*	-4.0	-85.2
COc1ccc(-c2cc(C3CCN(Cc4ccc([N+](=O)[O-])cc4)CC3)[nH]n2)cc1	13.2	1	-5.7	1	56.2*	9.7
COc1ccc(CNCC(=O)Nc2ccccc2-n2cccc2)cc1	1.8	1.1	1.4	1.1	-5.1	-17.0
Cc1c(C)c(C)c(S(=O)(=O)N2CCNCC2)c(C)c1C	2.2	1.3	0.3	1.1	3.2	-10.6
Cc1ccc(C2N(c3ccc(Cl)cc3)C(=O)N3CCCN23)cc1 (stereo not drawn)	12.2	nt	nt	nt	nt	15.8
CCN(CC)c1ccc(C=C(c2nnnn2-c2ccc(C)cc2)c2nnnn2-c2ccc(C)cc2)cc1	-8.7	0.9	-4.7	0.9	41.6	28.7
SMILES	Rad51 HR inh	PMI act	WT yeast gro inh	PMI act hi M6P	Lmaj promast	m-calpain inh
CCOC(=O)c1ccc(NC(=O)CSc2nc3ncccc3[nH]2)cc1	5.3	1	-13.5	0.9	62.5*	8.0
C(=N\Nc1nc(-c2ccccn2)nc2ccccc12)/c1ccccc1	7.1	nt	nt	nt	nt	-2.0
O=C(CCCn1cnc([N+](=O)[O-])n1)Nc1ccc(Cl)cc1Cl	nt	0.9	0.8	1	33.8	19.3
CCn1c(=O)c2c(nc3n2CCN3c2ccccc2)n(C)c1=O	0.9	1.1	-13.7	1	-4.0	8.5
CCc1ccccc1SCc1noc(C(=O)NCC2CCCO2)c1C(=O)O (stereo not drawn)	-0.5	1	4.5	1.1	-5.3	-18.9
O=C(NCc1ccco1)c1ccc2c(=O)n(Cc3ccco3)c(SCC(=O)N3CCCC3)nc2c1	0.9	1	-0.8	1	24.2	-102.8
O=C(Cc1ccccc1)NS(=O)(=O)c1ccc(N=NN2CCOCC2)cc1	22.7	1	-9.7	1.1	-6.1	-15.8
COC(=O)c1[nH]c2cccc(Cl)c2c1NC(=O)CN(C)C1CCCCC1	6.3	1.1	61.2*	1	-0.7	-30.8
Oc1ccc(Br)cc1/C=N/Nc1nc(N2CCCCC2)nc(N2CCOCC2)n1	0.7	0.7	50.1	0.8	91.3*	-103.8
CCOc1cc(/C=C2/SC(=S)NC2=O)ccc1OC(=O)c1ccco1	-3.9	0.8	79.3*	1	2.9	26.4
COC(=O)COc1ccc(-n2cnnn2)cc1	2.0	0.9	-0.2	0.9	-2.5	5.5
CCOc1ccc(NC(=O)CSc2nc3ccccc3c(=O)n2CCCC(=O)N2CCCC2)cc1	-4.8	0.9	11.3	1	-2.5	23.9
NC(=O)c1ccc(N2CCCCC2)c(N2C(=O)C3CC=CCC3C2=O)c1 (stereo not drawn)	2.4	1	84.5*	0.9	-3.1	-15.9
O=C(NCc1ccccc1)C1COc2ccccc2O1 (stereo not drawn)	3.0	1.1	11.1	1.1	5.1	-16.4
CCOc1cc(C)c(S(=O)(=O)Nc2ccc(F)cc2)cc1C	-3.7	0.9	-3.9	0.9	58.4*	39.3
Cc1cccc(Nc2c(-c3ccc(O)cc3)nc3ncccn23)c1	nt	1	0.6	1	20.3	32.3
CCCCCc1ccc(-c2ccc(/C=C/C(=O)O)cc2)nc1	17.2	0.9	31.6	0.9	46.8	-5.8
CCOc1cc(/C=N/Nc2nc(N3CCCCC3)nc(N3CCCCC3)n2)ccc1OC(=O)c1ccco1	22.4	0.9	18.0	0.8	57.8*	-80.7
CCCC(=O)NC(=S)N1CCN(c2ccc([N+](=O)[O-])cc2)CC1	-6.8	1	7.4	0.7	70.2*	23.5
O=C1CCCC(O)=C1C=NCc1ccccc1	-2.0	1.1	0.3	1	-1.6	17.0
O=C1C2C3C=CC(C3)C2C(=O)N1c1ccccc1OS(=O)(=O)c1ccccc1 (stereo not drawn)	-9.1	1.1	-8.8	1.1	62.9*	7.8
Cc1nnc(NC(=O)c2ccc(S(=O)(=O)N(C)Cc3ccccc3)cc2)o1	-2.7	1	41.1	1	77.2*	11.9
CCCN(CCC)C(=O)CC(c1ccccc1)c1ccc(C)cc1O (stereo not drawn)	-0.5	0.9	35.2	1	45.9	48.1
COc1ccccc1NC(=O)c1ccc(NC(=O)Cc2n[nH]c(=O)c3ccccc23)cc1	1.6	nt	nt	nt	nt	7.3
COC(=O)c1sccc1NC(=O)CNC(=O)c1ccccc1	nt	1	0.1	1.1	-7.7	13.2
